Measurements pooled from the literature.
Medium: PAMPA

Cc1c(S(=O)(=O)N2CCc3n[nH]cc3C2)cc(C(=O)NCc2c(F)ccc3cnn(C)c23)n1C — Papp: 11 ×10⁻⁶ cm/s
CC(C)(C)OC(=O)c1ccc(O)cc1 — Papp (5 µM; pH 7.4): 4.04 ×10⁻⁶ cm/s
C=C(CC(=O)OCOC(=O)C(C)(C)C)C(=O)OC — Papp (10 µM; 4 h; pH 7.4): > 10 ×10⁻⁶ cm/s
CCCCCCCOC(=O)c1ccc(O)cc1 — Papp (5 µM; pH 7.4): 1.9 ×10⁻⁶ cm/s
C=C(CC(=O)OCc1oc(=O)oc1C)C(=O)OCc1oc(=O)oc1C — Papp (10 µM; 4 h): ~15 ×10⁻⁶ cm/s
Cc1c(S(=O)(=O)N2CCn3cncc3C2)cc(C(=O)NCc2c(F)ccnc2N2CCCC2)n1C — Papp: 19.1 ×10⁻⁶ cm/s
O=C(O)c1cc(/N=N/c2ccc(S(=O)(=O)Nc3ccccn3)cc2)ccc1O — Papp (4 h): 0.077 ×10⁻⁶ cm/s
CCCCOC(=O)c1ccc(O)cc1 — Papp (5 µM; pH 7.4): 5.68 ×10⁻⁶ cm/s
COc1ccccc1CNC(=O)c1cc(S(=O)(=O)N2CCn3nccc3C2)c(C)n1C — Papp: 22.9 ×10⁻⁶ cm/s
C=C(CC(=O)OC)C(=O)OCc1oc(=O)oc1C — Papp (10 µM; 4 h): ~15 ×10⁻⁶ cm/s
Cc1[nH]c(C)c(S(=O)(=O)Nc2ccc(C(F)(F)F)c(Cl)c2)c1C(=O)N1CCC(F)(F)C1 — Papp: 7.3 ×10⁻⁶ cm/s
CCCCCOC(=O)c1ccc(O)cc1 — Papp (5 µM; pH 7.4): 4.28 ×10⁻⁶ cm/s
Cc1c(S(=O)(=O)N2CCc3c(cnn3C)C2)cc(C(=O)NCc2cccnc2N2CCCC2)n1C — Papp: 25 ×10⁻⁶ cm/s
O=C(OCc1ccccc1)c1ccc(O)cc1 — Papp (5 µM; pH 7.4): 3.79 ×10⁻⁶ cm/s
C=C(CC(=O)OCOC(=O)OC(C)C)C(=O)OC — Papp (10 µM; 4 h; pH 7.4): > 10 ×10⁻⁶ cm/s
